Laboratory results reported in ChEMBL document CHEMBL1155468, “Syntheses and evaluation of anticonvulsant profile and teratogenicity of novel amide derivatives of branched aliphatic carboxylic acids with 4-aminobenzensulfonamide” (J Med Chem, 2010).
Activity calls are given as the source filed them. The calls are words filed in the database; no cut-off is given here.

Experiments:
[1] = tested on: Mus musculus; assay: Neurotoxicity in CF1 albino mouse assessed as motor impairment at 300 mg/kg, ip after 4 hrs; assay type: toxicity, organism-based; parameters: dose 300 mg/kg, route intraperitoneal; settings: in vivo
[2] = tested on: Rattus norvegicus; assay: Anticonvulsant activity in po dosed rat assessed as inhibition of maximal electroshock-induced seizures
[3] = tested on: Mus musculus; assay: Anticonvulsant activity in CF1 albino mouse assessed as inhibition of subcutaneous pentylenetetrazole-induced seizures at 30 mg/kg, ip after 0.5 hrs; assay type: functional, organism-based; parameters: dose 30 mg/kg
In short: (§1)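 Adult male CF no. 1 albino mice (18-25 g) dosed ip with compound suspended in 0.5% methylcellulose (0.01 mL/g). Convulsant: pentylenetetrazol dissolved in 0.9% saline as a 0.85% solution for mice, given subcutaneously.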

[4] = tested on: Mus musculus; assay: Teratogenic effect in SWV mouse assessed as resorptions at 294 mg/kg, ip administered on morning of day 8 of gestation; assay type: toxicity, organism-based; parameters: dose 294 mg/kg, route intraperitoneal; settings: in vivo
In short: (§2)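 SWV inbred mice: two-month-old nulligravid females mated overnight with males and checked for vaginal plugs next morning; gestation onset taken as 10 p.m. the previous night. On gestation day 8.5 each dam got one ip injection, 0.55–2.7 mmol/kg, in 25% aqueous Cremophor EL (vehicle controls dosed alike), 10 μL/g body weight. Litters and implants tallied; resorptions and live fetuses reported as counts with percentages.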

[5] = tested on: Rattus norvegicus; assay: Anticonvulsant activity in Sprague-Dawley rat assessed as inhibition of maximal electroshock-induced seizures at 30 mg/kg, po after 4 hrs
[6] = tested on: Mus musculus; assay: Anticonvulsant activity in CF1 albino mouse assessed as inhibition of subcutaneous pentylenetetrazole-induced seizures at 100 mg/kg, ip after 0.5 hrs; assay type: functional, organism-based; parameters: dose 100 mg/kg; in short: as §1
[7] = tested on: Rattus norvegicus; assay: Anticonvulsant activity in Sprague-Dawley rat assessed as inhibition of maximal electroshock-induced seizures at 30 mg/kg, po after 2 hrs
[8] = tested on: Mus musculus; assay: Neurotoxicity in CF1 albino mouse assessed as motor impairment at 100 mg/kg, ip after 4 hrs; assay type: toxicity, organism-based; parameters: dose 100 mg/kg, route intraperitoneal; settings: in vivo
[9] = tested on: Mus musculus; assay: Anticonvulsant activity in CF1 albino mouse assessed as inhibition of maximal electroshock-induced seizures at 30 mg/kg, ip after 4 hrs; assay type: functional, organism-based; parameters: dose 30 mg/kg
In short: (§3)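 Test compounds suspended in 0.5% methylcellulose and given ip to adult male CF no. 1 albino mice (18-25 g) at 0.01 mL/g body weight before maximal electroshock challenge.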

[10] = tested on: Mus musculus; assay: Teratogenic effect in SWV mouse assessed as live fetuses at 486 mg/kg, ip administered on morning of day 8 of gestation; assay type: toxicity, organism-based; parameters: dose 486 mg/kg, route intraperitoneal; settings: in vivo; in short: as §2
[11] = tested on: Mus musculus; assay: Anticonvulsant activity in CF1 albino mouse assessed as inhibition of maximal electroshock-induced seizures at 30 mg/kg, ip after 0.5 hrs; assay type: functional, organism-based; parameters: dose 30 mg/kg; in short: as §3
[12] = tested on: Mus musculus; assay: Teratogenic effect in SWV mouse assessed as resorptions at 148 mg/kg, ip administered on morning of day 8 of gestation; assay type: toxicity, organism-based; parameters: dose 148 mg/kg, route intraperitoneal; settings: in vivo; in short: as §2
[13] = tested on: Mus musculus; assay: Anticonvulsant activity in CF1 albino mouse assessed as inhibition of subcutaneous pentylenetetrazole-induced seizures at 100 mg/kg, ip after 4 hrs; assay type: functional, organism-based; parameters: dose 100 mg/kg; in short: as §1
[14] = organism: Rattus norvegicus; assay: Protective index, ratio of TD50 for rat to ED50 for maximal electroshock-induced rat seizure model
[15] = tested on: Rattus norvegicus; assay: Neurotoxicity in Sprague-Dawley rat assessed as motor impairment at 30 mg/kg, po after 0.25 to 4 hrs; settings: in vivo
[16] = tested on: Mus musculus; assay: Teratogenic effect in SWV mouse assessed as fetuses with neural tube deffects at 486 mg/kg, ip administered on morning of day 8 of gestation; assay type: toxicity, organism-based; parameters: dose 486 mg/kg, route intraperitoneal; settings: in vivo
In short: (§4)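 Two-month-old nulligravid SWV females were mated overnight and checked for vaginal plugs the next morning; gestation onset was set at 10 p.m. the previous night. On gestation day 8.5, each dam received a single ip injection (0.55-2.7 mmol/kg range) or vehicle (25% aqueous Cremophor EL) at 10 μL/g body weight. Litters were scored for implants, resorptions, live and dead fetuses, and fetuses with neural tube defects.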

[17] = tested on: Mus musculus; assay: Teratogenic effect in SWV mouse assessed as resorptions at 486 mg/kg, ip administered on morning of day 8 of gestation; assay type: toxicity, organism-based; parameters: dose 486 mg/kg, route intraperitoneal; settings: in vivo; in short: as §2
[18] = tested on: Mus musculus; assay: Teratogenic effect in SWV mouse assessed as fetuses with neural tube deffects at 294 mg/kg, ip administered on morning of day 8 of gestation; assay type: toxicity, organism-based; parameters: dose 294 mg/kg, route intraperitoneal; settings: in vivo; in short: as §4
[19] = tested on: Mus musculus; assay: Neurotoxicity in CF1 albino mouse assessed as motor impairment at 30 mg/kg, ip after 4 hrs; assay type: toxicity, organism-based; parameters: dose 30 mg/kg, route intraperitoneal; settings: in vivo
[20] = tested on: Mus musculus; assay: Neurotoxicity in CF1 albino mouse assessed as motor impairment at 30 mg/kg, ip after 0.5 hrs; assay type: toxicity, organism-based; parameters: dose 30 mg/kg, route intraperitoneal; settings: in vivo
[21] = tested on: Mus musculus; assay: Anticonvulsant activity in CF1 albino mouse assessed as inhibition of subcutaneous pentylenetetrazole-induced seizures at 300 mg/kg, ip after 0.5 hrs; assay type: functional, organism-based; parameters: dose 300 mg/kg; in short: as §1
[22] = tested on: Mus musculus; assay: Neurotoxicity in CF1 albino mouse assessed as motor impairment at 100 mg/kg, ip after 0.5 hrs; assay type: toxicity, organism-based; parameters: dose 100 mg/kg, route intraperitoneal; settings: in vivo
[23] = tested on: Mus musculus; assay: Anticonvulsant activity in CF1 albino mouse assessed as inhibition of maximal electroshock-induced seizures at 300 mg/kg, ip after 4 hrs; assay type: functional, organism-based; parameters: dose 300 mg/kg; in short: as §3
[24] = tested on: Mus musculus; assay: Anticonvulsant activity in CF1 albino mouse assessed as inhibition of subcutaneous pentylenetetrazole-induced seizures at 300 mg/kg, ip after 4 hrs; assay type: functional, organism-based; parameters: dose 300 mg/kg; in short: as §1
[25] = tested on: Mus musculus; assay: Teratogenic effect in SWV mouse assessed as live fetuses at 294 mg/kg, ip administered on morning of day 8 of gestation; assay type: toxicity, organism-based; parameters: dose 294 mg/kg, route intraperitoneal; settings: in vivo; in short: as §4
[26] = tested on: Mus musculus; assay: Anticonvulsant activity in CF1 albino mouse assessed as inhibition of subcutaneous pentylenetetrazole-induced seizures at 30 mg/kg, ip after 4 hrs; assay type: functional, organism-based; parameters: dose 30 mg/kg; in short: as §1
[27] = tested on: Mus musculus; assay: Neurotoxicity in CF1 albino mouse assessed as motor impairment at 300 mg/kg, ip after 0.5 hrs; assay type: toxicity, organism-based; parameters: dose 300 mg/kg, route intraperitoneal; settings: in vivo
[28] = tested on: Mus musculus; assay: Teratogenic effect in SWV mouse assessed as live fetuses at 148 mg/kg, ip administered on morning of day 8 of gestation; assay type: toxicity, organism-based; parameters: dose 148 mg/kg, route intraperitoneal; settings: in vivo; in short: as §4
[29] = tested on: Rattus norvegicus; assay: Anticonvulsant activity in Sprague-Dawley rat assessed as inhibition of maximal electroshock-induced seizures at 30 mg/kg, po after 30 mins
[30] = tested on: Mus musculus; assay: Teratogenic effect in SWV mouse assessed as live fetuses at 164 mg/kg, ip administered on morning of day 8 of gestation; assay type: toxicity, organism-based; parameters: dose 164 mg/kg, route intraperitoneal; settings: in vivo
[31] = tested on: Mus musculus; assay: Teratogenic effect in SWV mouse assessed as live fetuses at 325 mg/kg, ip administered on morning of day 8 of gestation; assay type: toxicity, organism-based; parameters: dose 325 mg/kg, route intraperitoneal; settings: in vivo
[32] = tested on: Mus musculus; assay: Anticonvulsant activity in CF1 albino mouse assessed as inhibition of maximal electroshock-induced seizures at 300 mg/kg, ip after 0.5 hrs; assay type: functional, organism-based; parameters: dose 300 mg/kg; in short: as §3
[33] = tested on: Mus musculus; assay: Teratogenic effect in SWV mouse assessed as resorptions at 164 mg/kg, ip administered on morning of day 8 of gestation; assay type: toxicity, organism-based; parameters: dose 164 mg/kg, route intraperitoneal; settings: in vivo
[34] = tested on: Rattus norvegicus; assay: Anticonvulsant activity in Sprague-Dawley rat assessed as inhibition of maximal electroshock-induced seizures at 30 mg/kg, po after 1 hr
[35] = tested on: Mus musculus; assay: Teratogenic effect in SWV mouse assessed as resorptions at 325 mg/kg, ip administered on morning of day 8 of gestation; assay type: toxicity, organism-based; parameters: dose 325 mg/kg, route intraperitoneal; settings: in vivo
[36] = tested on: Mus musculus; assay: Anticonvulsant activity in CF1 albino mouse assessed as inhibition of maximal electroshock-induced seizures at 100 mg/kg, ip after 0.5 hrs; assay type: functional, organism-based; parameters: dose 100 mg/kg; in short: as §3
[37] = tested on: Rattus norvegicus; assay: Anticonvulsant activity in Sprague-Dawley rat assessed as inhibition of maximal electroshock-induced seizures at 30 mg/kg, po after 15 mins
[38] = tested on: Mus musculus; assay: Teratogenic effect in SWV mouse assessed as fetuses with neural tube deffects at 325 mg/kg, ip administered on morning of day 8 of gestation; assay type: toxicity, organism-based; parameters: dose 325 mg/kg, route intraperitoneal; settings: in vivo
[39] = tested on: Mus musculus; assay: Teratogenic effect in SWV mouse assessed as fetuses with neural tube deffects at 148 mg/kg, ip administered on morning of day 8 of gestation; assay type: toxicity, organism-based; parameters: dose 148 mg/kg, route intraperitoneal; settings: in vivo; in short: as §4
[40] = tested on: Mus musculus; assay: Teratogenic effect in SWV mouse assessed as resorptions at 729 mg/kg, ip administered on morning of day 8 of gestation; assay type: toxicity, organism-based; parameters: dose 729 mg/kg, route intraperitoneal; settings: in vivo; in short: as §2
[41] = tested on: Mus musculus; assay: Teratogenic effect in SWV mouse assessed as live fetuses at 729 mg/kg, ip administered on morning of day 8 of gestation; assay type: toxicity, organism-based; parameters: dose 729 mg/kg, route intraperitoneal; settings: in vivo; in short: as §2

Row | SMILES | Activity [1] | ED50 [2] [mg/kg] | Activity [3] | Activity [4] [%] | Activity [5] | Activity [6] | Activity [7] | Activity [8] | Activity [9] | Activity [10] [%] | Activity [11] | Activity [13] | Activity [19] | Activity [20] | Activity [21] | Activity [22] | Activity [23] | Activity [24] | Activity [26] | Activity [27] | also measured
1 | CC(C)(C)CC(=O)Nc1ccc(S(N)(=O)=O)cc1 | Non-toxic | 9.4 | inactive | 8.4 | Active | inactive | Active | Non-toxic | inactive | 91.1 | inactive | inactive | Non-toxic | Non-toxic | inactive | Non-toxic | Active | inactive | inactive | Non-toxic | Activity [12]: 8.6%; Ratio TD50/ED50 [14]: >53.2; Activity [15]: Non-toxic; Activity [16]: 15%; Activity [17]: 8.9%; Activity [18]: 3.7%; Activity [25]: 91.6%; Activity [28]: 91.4%
2 | CCCC(C(=O)Nc1ccc(S(N)(=O)=O)cc1)C(C)C (stereo not drawn) | Non-toxic | 41.5 | inactive |  |  | inactive |  | Non-toxic | inactive |  | inactive | inactive | Non-toxic | Non-toxic | inactive | Non-toxic | Active | inactive | inactive | Non-toxic | Activity [29]: inactive; Activity [30]: 100%; Activity [31]: 64.6%; Ratio TD50/ED50 [14]: >12; Activity [15]: Non-toxic; Activity [32]: Active; Activity [33]: 10.3%; Activity [34]: Active; Activity [35]: 35.4%; Activity [36]: inactive; Activity [37]: inactive; Activity [38]: 2%
3 | CCCC(C)C(=O)Nc1ccc(S(N)(=O)=O)cc1 (stereo not drawn) | Non-toxic | 10.8 | inactive | 34.8 | Active | inactive | Active | Non-toxic | inactive | 41.7 | inactive | inactive | Non-toxic | Non-toxic | inactive | Non-toxic | Active | inactive | inactive | Non-toxic | Activity [39]: 3.2%; Activity [40]: 92.5%; Activity [41]: 7.5%; Activity [12]: 10%; Activity [16]: 17%; Activity [17]: 58.3%; Activity [32]: Active; Activity [18]: 5.6%; Activity [34]: Active; Activity [36]: inactive; Activity [25]: 65.2%; Activity [28]: 90%
